Columns and labels:
Mus musculus [1] = species on record: Mus musculus; experiment: Compound was evaluated for the dose required to inhibit the cellular response to 50% (immune activity); format: functional
Outline: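 Cellular response to EL4 in Balb/c mice measured by spleen-cell lysis of 51Cr-labeled EL4 cells (3 h, 37 °C). Mice were given oral daily doses from day 0 to day 9 at several levels, tested up to 300 mg/kg. ED50 was obtained by linear interpolation between the doses giving above and below 50% inhibition.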

Mus musculus [2] = experiment: Compound was evaluated for immunological activity in mice as the percentage of suppression of the humoral response to EI4 tumor cells at 10 mg/kg, po; format: functional
Outline: (§1)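 Balb/c mice, groups of 10, immunized ip on day 0 with 10^7 EL4 cells. Dosed orally 10 mg/kg once daily days 0-9, in water with a little NaOH (pH ~8.5); saline controls. Titer taken as the dilution giving 50% maximal lysis; reported as % inhibition of control titer.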

Mus musculus [3] = experiment: Immunological activity in mice as the percentage of suppression of the cellular response to EI4 tumor cells at 10 mg/kg; format: functional
Outline: (§2)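 Balb/c mice, groups of 10, immunized ip on day 0 with 10^7 EL4 ascites tumor cells. Dosed orally 10 mg/kg once daily days 0-9, in water with a little NaOH (circa pH 8.5); saline controls. On day 10, spleen cells (1.5×10^7 viable) incubated with 51Cr-labeled EL4 cells (0.5×10^6) for 3 h at 37 °C in 10% CO2. Lysis corrected for spontaneous release; reported as % inhibition of control lysis.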

Mus musculus [4] = species on record: Mus musculus; experiment: Compound was evaluated for the dose required to inhibit the humoral response to 50% (immune activity); format: functional
Outline: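 Humoral response to EL4 in Balb/c mice measured as complement-dependent lysis titer of 51Cr-labeled EL4 cells by day-10 sera. Mice were given oral daily doses from day 0 to day 9 at several levels. ED50 was obtained by linear interpolation between the doses bracketing 50% inhibition of the control titer.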

Mus musculus [5] = experiment: Compound was evaluated for immunological activity in mice as the percentage of suppression of the cellular response to EI4 tumor cells at 10 mg/kg, po; format: functional; outline: as §2
[6] = Acid dissociation constant was determined; format: ADME
Outline: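 pKa by potentiometric titration in 2:1 dioxane-H2O (v/v) against 0.5 N NaOH; apparent pKa read as the pH at half-neutralization.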

Mus musculus [7] = experiment: Compound was evaluated for immunological activity in mice as the percentage of suppression of the humoral response to EI4 tumor cells at 10 mg/kg, po; Data unreliable; format: functional, organism-based; set-up: dose 10 mg/kg; outline: as §1

pKa [6]	Compound	ED50 (Mus musculus [1]) [mg/kg]	Suppression (Mus musculus [2]) [%]	Suppression (Mus musculus [3]) [%]	ED50 (Mus musculus [4]) [mg/kg]	Suppression (Mus musculus [5]) [%]	Suppression (Mus musculus [7])
	Oc1c2c(nn1-c1ccc(F)cc1)-c1ccccc1SC2	5.5	>90	86	3.3		
	Oc1c2c(nn1-c1cc(Cl)cc(Cl)c1)-c1ccccc1SC2	31	73	19	8		
	Oc1c2c(nn1-c1cccc(Cl)c1)-c1ccccc1SC2	45	67		9	16	
	Oc1c2c(nn1-c1ccc(Cl)c(Cl)c1)-c1ccccc1SC2	3	87	62	1		
	Oc1c2c(nn1-c1ccc(Cl)cc1Cl)-c1ccccc1SC2		20	-4			
	Oc1c2c(nn1Cc1ccccc1)-c1ccccc1SC2		0	-3			
	Cn1nc2c(c1O)CSc1ccccc1-2		-3	14			
7.28	Oc1c2c(nn1-c1cccc(Cl)c1Cl)-c1ccccc1SC2		51	5			
7.13	Oc1c2c(nn1-c1ccc(Br)cc1)-c1ccccc1SC2	3.3	>90	84	2		
	Oc1c2c(nn1-c1ccccn1)-c1ccccc1SC2		-19	2			
	Oc1c2c(nn1-c1ccc(C(F)(F)F)cc1)-c1ccccc1SC2	6.5	>90	71	6		
7.76	COc1ccc(-n2nc3c(c2O)CSc2ccccc2-3)cc1	240	-6	-11	150		
	Oc1c2c(nn1-c1c(Cl)cccc1Cl)-c1ccccc1SC2		4	1			
7.48	Oc1c2c(nn1-c1ccccc1)-c1ccccc1SC2	130		1	70		Data unreliable
	O=c1c2csc3ccccc3c-2nn1-c1ccc(Cl)cc1		>90	63			
7.74	Oc1c2c(nn1-c1ccccc1Cl)-c1ccccc1SC2		45	8			
	CS(=O)(=O)c1ccc(-n2nc3c(c2O)CSc2ccccc2-3)cc1	> 300	28	1	170		
	O=[N+]([O-])c1ccc(-n2nc3c(c2O)CSc2ccccc2-3)cc1			27			Data unreliable
	Oc1c2c(nn1CC(F)(F)F)-c1ccccc1SC2		17	-2			
	O=P1(N(CCCl)CCCl)NCCCO1 (centres undefined) [CYCLOPHOSPHAMIDE ANHYDROUS]		>90	52			
	Sc1ncnc2nc[nH]c12 [MERCAPTOPURINE ANHYDROUS]		52	63			
	[O-][S+]1Cc2c(nn(-c3ccc(Cl)cc3)c2O)-c2ccccc21 (centres undefined)		>90	>90			
7.64	Cc1ccc(-n2nc3c(c2O)CSc2ccccc2-3)cc1		46	19			
7.56	Oc1c2c(nn1-c1ccc(Cl)cc1)-c1ccccc1SC2	2	>90	>90	0.5		
	Oc1[nH]nc2c1CSc1ccccc1-2			1			Data unreliable
	Cn1cnc([N+](=O)[O-])c1Sc1ncnc2[nH]cnc12 [AZATHIOPRINE]		6	-3			
